# An excerpt weighted towards active compounds, which were near 2.5% of everything screened.
# SENP8 block-1: SENP8 (human) protease inhibition. recombinant SENP8, Nedd8 substrate fluorescence. inhibition, % at 20 µM. Q96LD8. hit rate 0.64% among 360,000; in the data active means inhibition mostly above about 40%, no sharp cut-off; inactive means mostly below about 27%
# Target sequence (Q96LD8 whole entry, looked up): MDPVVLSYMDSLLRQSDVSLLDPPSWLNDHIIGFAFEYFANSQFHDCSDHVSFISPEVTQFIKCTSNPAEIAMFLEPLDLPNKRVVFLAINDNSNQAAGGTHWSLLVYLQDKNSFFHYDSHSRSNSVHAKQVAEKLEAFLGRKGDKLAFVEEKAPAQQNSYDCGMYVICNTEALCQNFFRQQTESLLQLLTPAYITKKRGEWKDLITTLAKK
# SENP1 inh: SENP1 (human) catalytic domain inhibition; Q9P0U3; recombinant SENP1 catalytic domain, CyPet-SUMO1-YPet FRET cleavage; inhibition, % at 10 µM; hit rate 0.21% among 360,000;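 active means inhibition at least 30% at 10 µM, raw YFP signal under a set limit, fluorescence ratio 0.5 to 1.5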
# Target sequence (Q9P0U3 419-644 limits assumed): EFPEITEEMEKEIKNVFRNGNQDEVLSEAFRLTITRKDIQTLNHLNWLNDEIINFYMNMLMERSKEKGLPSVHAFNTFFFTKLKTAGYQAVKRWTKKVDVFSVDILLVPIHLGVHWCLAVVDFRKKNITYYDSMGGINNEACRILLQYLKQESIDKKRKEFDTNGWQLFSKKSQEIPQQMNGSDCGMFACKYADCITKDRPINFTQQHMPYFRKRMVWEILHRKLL
#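 Compound: 10 µM single point, 0.5% DMSO; Test system: hSENP1 catalytic domain, recombinant; Timing: 50 min reaction at room temperature; Technique: FRET, CFP and YFP emission; Control set: no-enzyme wells low, DMSO-plus-enzyme wells high control.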
# SENP8 block-2: inhibitors of human SENP8 protease; Q96LD8; hit rate 1.2% among 330,000; purified SENP8, Z-RLRGG-aminoluciferin cleavage, luminescence; inhibition, % at 10 µM; in the data active means inhibition above about 50%
# SENP6 block: SENP6 protease inhibition. Q9GZR1. Recombinant SENP6 catalytic domain, aminoluciferin luminescence. inhibition, % at 10 µM. hit rate 1.8% among 330,000. AID 2599;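 active means inhibition above about 50% at the single tested dose, limit read from the data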
# SENP7 inh: blocks the human protease SENP7 | Q9BQF6 | hit rate 1.5% among 330,000 | inhibition, % at 5 µM | recombinant SENP7, Z-RLRGG-aminoluciferin luminescence, 40 min | AID 434973;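 active means inhibition above about 50% at the single test dose, limit read from the data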
# SENP1 conf: confirmation of human SENP1 SUMO protease inhibitors | hit rate 34% among 520 | inhibition, % at 10 µM | shares compounds with SENP1 inh | recombinant SENP1, CyPet-SUMO1-YPet FRET cleavage; in the data active means inhibition mostly above about 35%, no sharp cut-off; inactive means mostly below about 32%
# SENP1 kin conf: confirmation of human SENP1 SUMO protease inhibitors, kinetic | inhibition, % at 10 µM | shares compounds with SENP1 inh | hit rate 26% among 520 | recombinant SENP1, CyPet-SUMO1-YPet FRET kinetic cleavage; in the data active means inhibition mostly above about 32%, no sharp cut-off; inactive means mostly below about 29%
# Hits are given with their value; . = inactive; / = not tested or not shown.
SMILES,SENP8 block-1,SENP1 inh,SENP8 block-2,SENP6 block,SENP7 inh,SENP1 conf,SENP1 kin conf
CCOC(=O)CN1C(=O)S/C(=C/c2ccc(C)o2)C1=O,.,.,.,.,.,/,/
CC(C)Nc1nnc(Sc2ccc(Cl)cc2[N+](=O)[O-])s1,.,.,.,.,.,/,/
O=C(Cc1n[nH]c(=O)[nH]c1=O)N/N=C/c1c(O)ccc2ccccc12,.,39,.,.,.,.,.
CCCCCn1c(-c2ccco2)nc2nc3ccccc3nc21,.,.,.,.,.,/,/
COc1ccc(-c2nnc(SCC(=O)Nc3c(Cl)cc(Cl)cc3C(=O)O)o2)cc1,.,.,.,.,.,/,/
Cc1ccc(S(=O)(=O)N2[C@@H](c3cccc(Cl)c3)C(C(=O)OC(C)(C)C)=CC[C@H]2c2ccc(C(C)C)cc2)cc1,.,.,/,/,/,/,/
Cc1ccccc1C(=O)N/N=C/c1ccc([N+](=O)[O-])s1,.,.,.,.,.,/,/
Nc1ccc2c(c1)C(=NO)c1cc([N+](=O)[O-])ccc1-2,.,83,/,/,/,86,47
Cc1cc2c(C)nc(N/N=C/c3ccc([N+](=O)[O-])cc3)nc2o1,.,35.9,/,/,/,.,.
CNc1ccc(/C=C(\C#N)c2ccccn2)cc1[N+](=O)[O-],.,46.3,.,.,.,.,.
CC(C)(C)NC(=O)CSc1ncccc1-c1nc2ccccc2[nH]1,.,.,.,.,.,/,/
Cc1ccc(NC(=O)c2ccc(NCc3ccco3)c([N+](=O)[O-])c2)cc1Cl,.,37.4,.,.,.,.,.
O=C(CSc1ccc(-c2cccc([N+](=O)[O-])c2)nn1)NC1CCCC1,.,.,.,.,.,/,/
COc1ccc(O)c(C(=O)c2cc(C#N)c(=O)n(CC3CCCO3)c2)c1 (stereo not given),.,39,.,.,.,.,36
Cc1cnc2c(c1)C(=O)c1ccccc1-2,.,.,.,.,.,/,/
O=C1CC(c2ccccc2)Oc2cc(O)ccc21 (stereo not given),.,.,.,.,.,/,/
COc1ccccc1N1C(=O)S/C(=C\c2ccc(C)s2)C1=O,.,39.8,.,.,.,.,.
CCC/C(O)=C1\C(=O)CC(C)(C)CC1=Nc1ccccc1O,.,.,.,.,.,/,/
Cc1c(/C=N/NC(=O)CNc2ccccc2)c2ccccn2c1C(=O)c1ccc(Cl)cc1,.,31,.,.,.,.,.
N=c1oc2ccc([N+](=O)[O-])cc2cc1C(=O)NCc1ccccc1,.,57.0,.,.,.,60.1,.
O=C(N1CCOCC1)N1CCC(n2nnc3cc(F)ccc32)CC1,.,30,.,.,.,.,.
CCC(C(=O)NC1CCCC1)n1c(-c2cc3ccccc3[nH]2)nc2ccccc21 (stereo not given),.,.,/,/,/,/,/
CC(=O)Nc1cc(-c2ccc(N3CCN(C)CC3)cc2)cn2c(-c3ccc(F)c(Cl)c3)cnc12,.,41.9,/,/,/,.,.
N=c1oc2ccccc2cc1C(=O)NC1CCCCCC1,.,.,.,.,.,/,/
COc1ccc(/C=C/C(=O)Nc2c(C)nn(C)c2C)cc1COc1ccc(Cl)cc1Br,.,.,.,.,.,/,/
SMILES,SENP8 block-1,SENP1 inh,SENP8 block-2,SENP6 block,SENP7 inh,SENP1 conf,SENP1 kin conf
Cn1ccnc1Sc1cc(Cl)ccc1[N+](=O)[O-],.,.,.,.,.,/,/
CC(=O)Nc1ccc(NC(=O)C(C)OC(=O)c2ccc3[nH]c(C)c(C)c3c2)cc1 (stereo not given),.,.,.,.,.,/,/
COc1cc(C(=O)NCCN2C(=O)S/C(=C\c3ccc(F)cc3)C2=O)ccc1OCC(=O)N1CCOCC1,/,/,.,.,.,/,/
COc1ccc2sc(/C=C/c3ccccc3O)[n+](C)c2c1,.,39,/,/,/,58,40
CCOc1ccc(NC(=O)c2ccc(Br)o2)c([N+](=O)[O-])c1,.,32,.,.,.,.,.
COc1ccc(OC)c(C=C2CCc3ccccc3C2=O)c1,.,.,/,/,/,/,/
Cc1cccc2c(N=NC(=O)c3ccc(NS(=O)(=O)c4cccs4)cc3)c(O)[nH]c12,.,.,.,.,.,/,/
